According to ChEMBL document CHEMBL5108057, “Development of MAO-A and 5-HT2AR Dual Inhibitors with Improved Antidepressant Activity” (J Med Chem, 2022):
Active and inactive are the calls of the source. The calls are words filed in the database; no cut-off is given here.

Key:
PC-12 = experiment: Neurocytoprotective activity against CORT-induced damage in rat PC-12 cells at 0.5 uM measured after 24 hrs by MTT assay; assay type: functional, cell-based
How it was run: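 PC12 cells seeded at 5 × 10^4 cells/mL for 24 h. Medium was then replaced with compound (0.5–4.0 μM) plus 500 μM CORT (DMSO <1%) for 24 h. Viability was measured by MTT relative to the CORT model group.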

Danio rerio [1] = organism: Danio rerio; experiment: Antidepressant activity in reserpine-induced zebrafish AB depression model assessed as increase in exploratory ability at 0.1 to 1 uM pretreated for 40 mins with reserpine followed by compound addition and measured for 7 days by novel tank test; assay type: functional, organism-based; conditions: dose 0.1-1 µM, time 7.0 day
How it was run: (§1)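 Zebrafish were exposed to 10 mg/L reserpine for 40 min. Compound (0.1, 0.5, 1 μM) or fluoxetine (1 μM) was given 24 h later for 7 days. Fish kept at 28.5 °C on a 14 h light/10 h dark cycle. Open-field and novel tank tests were video-tracked for distance, velocity, immobility and time in the top. Mean ± SD, n = 6.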

[2] = Cmax in Sprague-Dawley rat at 2 mg/kg, iv measured upto 1440 mins by LC-MS/MS analysis; assay type: ADME, organism-based; design: time < 1440 min, dose 2 mg/kg, route iv; conditions: in vivo
Mus musculus [3] = experiment: Antidepressant activity in chronic unpredictable mild stress ICR mouse model assessed as increase in gluco-phagy at 10 to 20 mg/kg measured after 2 weeks by sugar preference test; assay type: functional, organism-based; conditions: dose 10-20 mg/kg
How it was run: (§2)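 ICR mice received CUMS for 4 weeks: 11 stressors given randomly twice daily, 42 days in total. OFT: 5 min session scoring distance, speed, rearing and dejection. FST/TST: 6 min, with immobility scored over the last 4 min. Sucrose preference test was also run. Mean ± SD, n = 6.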

Mus musculus [4] = experiment: Antidepressant activity in chronic unpredictable mild stress ICR mouse model assessed as decrease in immobility time at 10 to 20 mg/kg measured after 2 weeks by tail suspension test; assay type: functional, organism-based; conditions: dose 10-20 mg/kg; how it was run: as §2
Danio rerio [5] = organism: Danio rerio; experiment: Antidepressant activity in reserpine-induced zebrafish AB depression model assessed as fast travel at 0.1 to 1 uM pretreated for 40 mins with reserpine followed by compound addition and measured for 7 days by open field test; assay type: functional, organism-based; conditions: dose 0.1-1 µM, time 7.0 day; how it was run: as §1
Hippocampus = experiment: Antidepressant activity in mouse hippocampal tissue assessed as reduction in neuronal cell damage at 10 to 20 mg/kg by H and E staining based assay; assay type: functional, organism-based; conditions: dose 10-20 mg/kg
How it was run: (§3)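 Mice given compound at 10 or 20 mg/kg, with fluoxetine 20 mg/kg as comparator. Paraffin tissue sections of 4 μm were cut. Staining: hematoxylin 5 min, 75% HCl-ethanol differentiation 30 s, eosin 2 min. Organs (liver, kidney, lung, heart, spleen) examined at ×400; hippocampus (CA1, CA3, DG) at ×200.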

Mus musculus [6] = experiment: Antidepressant activity in reserpine-induced ICR mouse model assessed as reduction in immobility time at 10 to 20 mg/kg pretreated with reserpine for 3 days followed by compound addition on day 4 to 10 by tail suspension test; assay type: functional, organism-based; conditions: dose 10-20 mg/kg, time 6.0 day
How it was run: (§4)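 Body weight was recorded daily. OFT: 5 min session scoring distance, speed, rearing and dejection. FST and TST: 6 min, with immobility scored over the last 4 min. Mean ± SD, n = 6; one-way ANOVA and t-test.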

[7] = Toxicity in mouse assessed as toxic effect on lung at 10 to 20 mg/kg by H and E staining based assay; assay type: organism-based; conditions: in vivo, dose 10-20 mg/kg; how it was run: as §3
Mus musculus [8] = experiment: Antidepressant activity in reserpine-induced ICR mouse model assessed as reduction in immobility time at 10 to 20 mg/kg pretreated with reserpine for 3 days followed by compound addition on day 4 to 10 by forced swimming test; assay type: functional, organism-based; conditions: dose 10-20 mg/kg, time 6.0 day; how it was run: as §4
Danio rerio [9] = organism: Danio rerio; experiment: Antidepressant activity in reserpine-induced zebrafish AB depression model assessed as increase in distance traveled at 0.1 to 1 uM pretreated for 40 mins with reserpine followed by compound addition and measured for 7 days by open field test; assay type: functional, organism-based; conditions: dose 0.1-1 µM, time 7.0 day; how it was run: as §1
Mus musculus [10] = experiment: Antidepressant activity in reserpine-induced mouse assessed as downregulation of 5-HT2AR expression at 10 to 20 mg/kg pretreated with reserpine for 3 days followed by compound addition on day 4 to 10 by Western blot analysis; assay type: functional, organism-based; conditions: dose 10-20 mg/kg, time 6.0 day
How it was run: (§5)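 Whole-brain protein was quantified by BCA and diluted to 3 mg/mL, then run on 4−20% SDS-PAGE and blotted. Primary antibody at 4 °C overnight, secondary 1 h at room temperature. 5-HT1AR and 5-HT2AR levels are relative; mean ± SD, n = 3.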

Mus musculus [11] = experiment: Antidepressant activity in reserpine-induced mouse assessed as increase in 5-HT1AR expression at 10 to 20 mg/kg pretreated with reserpine for 3 days followed by compound addition on day 4 to 10 by Western blot analysis; assay type: functional, organism-based; conditions: dose 10-20 mg/kg, time 6.0 day; how it was run: as §5
[12] = Inhibition of 5-HT2AR mRNA expression in zebra fish AB assessed as fold decrease in 2 delta delta CT level at 1 uM by RT-qPCR method relative to control; assay type: functional, Danio rerio
How it was run: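 Total RNA from zebrafish was extracted with Trizol and reverse-transcribed with MMLV. SYBR Green qPCR: 95 °C 2 min; 40 cycles of 95, 60 and 72 °C, 30 s each; then 72 °C for 5 min. 5-HT2AR was normalized to GAPDH by the 2^−ΔΔCT method; mean ± SD, n = 3.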

[13] = Half life in Sprague-Dawley rat at 2 mg/kg, iv measured upto 1440 mins by LC-MS/MS analysis; assay type: ADME, organism-based; conditions: in vivo
[14] = Clearance in Sprague-Dawley rat at 2 mg/kg, iv measured upto 1440 mins by LC-MS/MS analysis; assay type: ADME, organism-based; conditions: in vivo
[15] = Cytotoxicity against human L02 cells assessed as reduction in cell growth measured after 48 hrs by MTT assay; assay type: toxicity, cell-based
How it was run: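 MTT assay: PC12, SH-SY5Y or L02 cells at 5.0 × 10^3 per well were grown for 24 h, treated with compound dilutions from 10 mM DMSO stocks, and cultured 48 h. MTT was then added for 4 h at 37 °C, formazan dissolved in DMSO, and absorbance read at 570 nm. Viability is relative to blank control; IC50 from three repeats. Media contained 10% FBS.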

[16] = Cmax in Sprague-Dawley rat at 10 mg/kg, IG measured upto 1440 mins by LC-MS/MS analysis; assay type: ADME, organism-based; design: time < 1440 min, dose 10 mg/kg, route ig; conditions: in vivo, po
Mus musculus [17] = experiment: Antidepressant activity in chronic unpredictable mild stress ICR mouse model assessed as increase in total distance traveled at 10 to 20 mg/kg administered for 2 weeks by open field test; assay type: functional, organism-based; conditions: dose 10-20 mg/kg; how it was run: as §2
Mus musculus [18] = experiment: Antidepressant activity in reserpine-induced ICR mouse model assessed as increase in total distance traveled at 10 to 20 mg/kg pretreated with reserpine for 3 days followed by compound addition for 1 week by open field test; assay type: functional, organism-based; conditions: dose 10-20 mg/kg, time 1.0 weeks; how it was run: as §4

Cmax [2]: 673 ng/mL
half-life [13]: 6.31 h
clearance [14]: 14.5 mL/min/kg
Cmax [16]: 99.7 ng/mL
SMILES: O=C1c2ccccc2-c2nccc3cc(OCCCCCN4CCN(c5ccccc5F)CC4)cc1c23
Activity (PC-12): Active
Activity (Danio rerio [1]): Active
Activity (Mus musculus [3]): Active
Activity (Mus musculus [4]): Active
Activity (Danio rerio [5]): Active
Activity (Hippocampus): Active
Activity (Mus musculus [6]): Active
Activity [7]: Non-Toxic
Activity (Mus musculus [8]): Active
Activity (Danio rerio [9]): Active
Activity (Mus musculus [10]): Active
Activity (Mus musculus [11]): Active
fold change (FC) [12]: 0.014
IC50 at 48 h [15]: > 100 µM
Activity (Mus musculus [17]): Active
Activity (Mus musculus [18]): Active
